Measured values reported in ChEMBL document CHEMBL1140069, “In vitro antifungal activity of polyfunctionalized 2-(hetero)arylquinolines prepared through imino Diels-Alder reactions” (2008).

Tests used:
Assay type in all cases: functional
Cryptococcus neoformans [1] = assay: Antimicrobial activity against Cryptococcus neoformans IM 961951 isolate at 6.25 ug/ml after 48 hrs
Procedure, shortened: (§1)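 Clinical Cryptococcus isolates kept on Sabouraud-dextrose agar slopes; inoculum 1–5 × 10³ CFU/mL. Quinoline DMSO stocks were diluted in RPMI-1640 to final 100–6.25 µg/mL, with DMSO ≤2%. An equal volume of inoculum was added (200 µL per well). Run in triplicate.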

Cryptococcus neoformans [2] = assay: Antimicrobial activity against Cryptococcus neoformans IM 983040 isolate at 6.25 ug/ml after 48 hrs; procedure, shortened: as §1
Candida albicans [3] = assay: Antimicrobial activity against Candida albicans C127 isolate at 6.25 ug/ml after 24 hrs; conditions: C127, 24 h
Procedure, shortened: (§2)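 Growth-inhibition microplate test. Strains are grown on Sabouraud-chloramphenicol agar for 48 h at 30 °C, and inoculum is added to RPMI-1640 containing compound at a final 100–6.25, with DMSO ≤2%. Each strain has a growth control (same DMSO, no compound) and a sterility control.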

Candida albicans [4] = assay: Antimicrobial activity against Candida albicans C126 isolate at 6.25 ug/ml after 24 hrs; procedure, shortened: as §2
Pichia kudriavzevii = assay: Antimicrobial activity against Candida krusei C117 isolate at 6.25 ug/ml after 24 hrs
Procedure, shortened: (§3)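 Percent growth inhibition in 96-well microplates. Compound stocks in DMSO (≤2%) were diluted in RPMI-1640 to final 100–6.25 µg/mL, and 100 µL inoculum was added (final 200 µL). Controls were a growth well (inoculum with matching DMSO, no compound) and a sterility well (no inoculum). Inhibition was calculated against growth and sterility wells.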

Candida albicans [5] = assay: Antifungal activity against Candida albicans ATCC 10231 after 48 hrs by broth microdilution technique; conditions: ATCC 10231, 48 h
Procedure, shortened: (§4)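 CLSI broth microdilution: M-27 A2 for yeasts and M-38 A for filamentous fungi. Medium is RPMI-1640 buffered to pH 7.0 with MOPS. Compound is diluted twofold from 250 to 0.98, final DMSO ≤2%. Inoculum is 1–5 × 10³ CFU/mL. Plates are incubated at 35 °C in a moist, dark chamber and read visually at 48 h. MIC100 is the lowest concentration giving total growth inhibition versus drug-free control.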

Cryptococcus neoformans [6] = assay: Antimicrobial activity against Cryptococcus neoformans IM 031631 isolate at 6.25 ug/ml after 48 hrs; procedure, shortened: as §3
Cryptococcus neoformans [7] = assay: Antimicrobial activity against Cryptococcus neoformans IM 052470 isolate at 6.25 ug/ml after 48 hrs; procedure, shortened: as §3
Cryptococcus neoformans [8] = assay: Antimicrobial activity against Cryptococcus neoformans IM 972724 isolate at 6.25 ug/ml after 48 hrs; procedure, shortened: as §1
Saccharomyces cerevisiae = assay: Antifungal activity against Saccharomyces cerevisiae ATCC 9763 after 48 hrs by broth microdilution technique; conditions: ATCC 9763, 48 h; procedure, shortened: as §4
Candida albicans [9] = assay: Antimicrobial activity against Candida albicans ATCC 10231 at 6.25 ug/ml after 24 hrs; conditions: ATCC 10231, 24 h; procedure, shortened: as §2
Aspergillus niger = assay: Antifungal activity against Aspergillus niger ATCC 9029 after 48 hrs by broth microdilution technique; conditions: ATCC 9029, 48 h; procedure, shortened: as §4
Aspergillus flavus = assay: Antifungal activity against Aspergillus flavus ATCC 9170 after 48 hrs by broth microdilution technique; conditions: ATCC 9170, 48 h; procedure, shortened: as §4
Cryptococcus neoformans [10] = assay: Antimicrobial activity against Cryptococcus neoformans IM 972751 isolate at 6.25 ug/ml after 48 hrs; procedure, shortened: as §1
Cryptococcus neoformans [11] = assay: Antimicrobial activity against Cryptococcus neoformans IM 042074 isolate at 6.25 ug/ml after 48 hrs; procedure, shortened: as §3
Cryptococcus neoformans [12] = assay: Antimicrobial activity against Cryptococcus neoformans ATCC 32264 at 6.25 ug/ml after 48 hrs; conditions: ATCC 32264, 48 h; procedure, shortened: as §3
Aspergillus fumigatus = assay: Antifungal activity against Aspergillus fumigatus ATTC 26934 after 48 hrs by broth microdilution technique; procedure, shortened: as §4
Candida albicans [13] = assay: Antimicrobial activity against Candida albicans C129 isolate at 6.25 ug/ml after 24 hrs; procedure, shortened: as §2
Cryptococcus neoformans [14] = assay: Antifungal activity against Cryptococcus neoformans ATCC 32264 after 48 hrs by broth microdilution technique; conditions: ATCC 32264, 48 h; procedure, shortened: as §4
Cryptococcus neoformans [15] = assay: Antimicrobial activity against Cryptococcus neoformans IM 031706 isolate at 6.25 ug/ml after 48 hrs; procedure, shortened: as §3
Cryptococcus neoformans [16] = assay: Antimicrobial activity against Cryptococcus neoformans IM 983036 isolate at 6.25 ug/ml after 48 hrs; procedure, shortened: as §1
Candida tropicalis = assay: Antimicrobial activity against Candida tropicalis C131 isolate at 6.25 ug/ml after 24 hrs; procedure, shortened: as §3
Candida parapsilosis = assay: Antimicrobial activity against Candida parapsilosis C124 isolate at 6.25 ug/ml after 24 hrs; conditions: Lodderomyces parapsilosis; procedure, shortened: as §3
Candida albicans [17] = assay: Antimicrobial activity against Candida albicans C130 isolate at 6.25 ug/ml after 24 hrs; procedure, shortened: as §2
Cryptococcus neoformans [18] = assay: Antimicrobial activity against Cryptococcus neoformans IM 00319 isolate at 6.25 ug/ml after 48 hrs; procedure, shortened: as §3
Nakaseomyces glabratus = assay: Antimicrobial activity against Candida glabrata C115 isolate at 6.25 ug/ml after 24 hrs; procedure, shortened: as §3
Candida albicans [19] = assay: Antimicrobial activity against Candida albicans C128 isolate at 6.25 ug/ml after 24 hrs; procedure, shortened: as §2
[20] = test system: Trichophyton mentagrophytes; assay: Antifungal activity against Trichophyton mentagrophytes ATCC 9972 after 48 hrs by broth microdilution technique; conditions: ATCC 9972, 48 h; procedure, shortened: as §4
Trichophyton rubrum [21] = assay: Antifungal activity against Trichophyton rubrum C110 after 48 hrs by broth microdilution technique; procedure, shortened: as §4
Nannizzia gypsea = assay: Antifungal activity against Microsporum gypseum C115 after 48 hrs by broth microdilution technique; procedure, shortened: as §4
Trichophyton rubrum [22] = assay: Antifungal activity against Trichophyton rubrum C136 isolate; conditions: read-out: MIC100
[23] = test system: Trichophyton mentagrophytes; assay: Antifungal activity against Trichophyton mentagrophytes C943 isolate; conditions: read-out: MIC100
Trichophyton rubrum [24] = assay: Antifungal activity against Trichophyton rubrum C135 isolate; conditions: read-out: MIC100
[25] = test system: Trichophyton mentagrophytes; assay: Antifungal activity against Trichophyton mentagrophytes C364 isolate; conditions: read-out: MIC100
Trichophyton rubrum [26] = assay: Antifungal activity against Trichophyton rubrum C133 isolate; conditions: read-out: MIC100
[27] = test system: Trichophyton mentagrophytes; assay: Antifungal activity against Trichophyton mentagrophytes C131 isolate; conditions: read-out: MIC100
Trichophyton rubrum [28] = assay: Antifungal activity against Trichophyton rubrum C137 isolate; conditions: read-out: MIC100
[29] = test system: Trichophyton mentagrophytes; assay: Antifungal activity against Trichophyton mentagrophytes C539 isolate; conditions: read-out: MIC100
[30] = test system: Trichophyton mentagrophytes; assay: Antifungal activity against Trichophyton mentagrophytes C132 isolate; conditions: read-out: MIC100

C[C@@H]1[C@H](O)[C@@H](C)/C=C/C=C/C=C/C=C/C=C/C=C/C=C/[C@H](O[C@@H]2O[C@H](C)[C@@H](O)[C@H](N)[C@@H]2O)C[C@@H]2O[C@](O)(C[C@@H](O)C[C@@H](O)[C@H](O)CC[C@@H](O)C[C@@H](O)CC(=O)O[C@H]1C)C[C@H](O)[C@H]2C(=O)O [AMPHOTERICIN B]
100%: inhibition at 6.25 µg/mL (Cryptococcus neoformans [1]) | inhibition at 6.25 µg/mL (Cryptococcus neoformans [2]) | inhibition at 6.25 µg/mL (Candida albicans [3]) | inhibition at 6.25 µg/mL (Candida albicans [4]) | inhibition at 6.25 µg/mL (Pichia kudriavzevii) | inhibition at 6.25 µg/mL (Cryptococcus neoformans [6]) | inhibition at 6.25 µg/mL (Cryptococcus neoformans [7]) | inhibition at 6.25 µg/mL (Cryptococcus neoformans [8]) | inhibition at 6.25 µg/mL (Candida albicans [9]) | inhibition at 6.25 µg/mL (Cryptococcus neoformans [10]) | inhibition at 6.25 µg/mL (Cryptococcus neoformans [11]) | inhibition at 6.25 µg/mL (Cryptococcus neoformans [12]) | inhibition at 6.25 µg/mL (Candida albicans [13]) | inhibition at 6.25 µg/mL (Cryptococcus neoformans [15]) | inhibition at 6.25 µg/mL (Cryptococcus neoformans [16]) | inhibition at 6.25 µg/mL (Candida tropicalis) | inhibition at 6.25 µg/mL (Candida parapsilosis) | inhibition at 6.25 µg/mL (Candida albicans [17]) | inhibition at 6.25 µg/mL (Cryptococcus neoformans [18]) | inhibition at 6.25 µg/mL (Nakaseomyces glabratus) | inhibition at 6.25 µg/mL (Candida albicans [19])
0.25 µg/mL: MIC (Cryptococcus neoformans [14])
0.5 µg/mL: MIC (Saccharomyces cerevisiae) | MIC (Aspergillus niger) | MIC (Aspergillus flavus) | MIC (Aspergillus fumigatus)
1 µg/mL: MIC (Candida albicans [5])

CC(=O)N1CCN(c2ccc(OCC3COC(Cn4ccnc4)(c4ccc(Cl)cc4Cl)O3)cc2)CC1 (centres undefined) [KETOCONAZOLE]
0.05 µg/mL: MIC (Nannizzia gypsea)
0.25 µg/mL: MIC (Aspergillus niger) | MIC (Cryptococcus neoformans [14])
0.5 µg/mL: MIC (Candida albicans [5]) | MIC (Saccharomyces cerevisiae) | MIC (Aspergillus flavus)
0.125 µg/mL: MIC (Aspergillus fumigatus)
0.025 µg/mL: MIC [20] | MIC (Trichophyton rubrum [21]; read-out: MIC)
100%: inhibition at 6.25 µg/mL (Cryptococcus neoformans [1]) | inhibition at 6.25 µg/mL (Cryptococcus neoformans [2]) | inhibition at 6.25 µg/mL (Candida albicans [3]) | inhibition at 6.25 µg/mL (Candida albicans [4]) | inhibition at 6.25 µg/mL (Pichia kudriavzevii) | inhibition at 6.25 µg/mL (Cryptococcus neoformans [6]) | inhibition at 6.25 µg/mL (Cryptococcus neoformans [7]) | inhibition at 6.25 µg/mL (Cryptococcus neoformans [8]) | inhibition at 6.25 µg/mL (Candida albicans [9]) | inhibition at 6.25 µg/mL (Cryptococcus neoformans [10]) | inhibition at 6.25 µg/mL (Cryptococcus neoformans [11]) | inhibition at 6.25 µg/mL (Cryptococcus neoformans [12]) | inhibition at 6.25 µg/mL (Candida albicans [13]) | inhibition at 6.25 µg/mL (Cryptococcus neoformans [15]) | inhibition at 6.25 µg/mL (Cryptococcus neoformans [16]) | inhibition at 6.25 µg/mL (Candida tropicalis) | inhibition at 6.25 µg/mL (Candida parapsilosis) | inhibition at 6.25 µg/mL (Candida albicans [17]) | inhibition at 6.25 µg/mL (Cryptococcus neoformans [18]) | inhibition at 6.25 µg/mL (Nakaseomyces glabratus) | inhibition at 6.25 µg/mL (Candida albicans [19])

CN(C/C=C/C#CC(C)(C)C)Cc1cccc2ccccc12 [TERBINAFINE]
0.01 µg/mL: MIC (Trichophyton rubrum [21]; read-out: MIC100)
0.012 µg/mL: MIC (Trichophyton rubrum [28])
0.006 µg/mL: MIC (Trichophyton rubrum [22]) | MIC [23] | MIC (Trichophyton rubrum [24]) | MIC [25] | MIC (Trichophyton rubrum [26]) | MIC [27] | MIC [29] | MIC [30]
0.04 µg/mL: MIC [20] | MIC (Nannizzia gypsea)
